This is a sample that favours compounds with a hit; in the whole collection about 10% have one here.
Lmaj promast – reduces viability of Leishmania major promastigotes; resazurin fluorescence viability; inhibition, % at 10 µM; 200,000 compounds, 9% hits; in the data active = inhibition above about 50%;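 also: promastigotes grown with compound for 44 hours at 28 °C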
PMI act – activators of human phosphomannose isomerase | P34949 | purified human PMI, coupled resazurin fluorescence, 20 min; stronger effect = higher value; 1 = vehicle control, 0 substrate-free wells | activation factor at 20 µM | 190,000 compounds, 0.005% hits | AID 1214;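 active = activation factor of 2 or more at 20 µM, relative to plate controls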
Target sequence (P34949 whole entry, looked up): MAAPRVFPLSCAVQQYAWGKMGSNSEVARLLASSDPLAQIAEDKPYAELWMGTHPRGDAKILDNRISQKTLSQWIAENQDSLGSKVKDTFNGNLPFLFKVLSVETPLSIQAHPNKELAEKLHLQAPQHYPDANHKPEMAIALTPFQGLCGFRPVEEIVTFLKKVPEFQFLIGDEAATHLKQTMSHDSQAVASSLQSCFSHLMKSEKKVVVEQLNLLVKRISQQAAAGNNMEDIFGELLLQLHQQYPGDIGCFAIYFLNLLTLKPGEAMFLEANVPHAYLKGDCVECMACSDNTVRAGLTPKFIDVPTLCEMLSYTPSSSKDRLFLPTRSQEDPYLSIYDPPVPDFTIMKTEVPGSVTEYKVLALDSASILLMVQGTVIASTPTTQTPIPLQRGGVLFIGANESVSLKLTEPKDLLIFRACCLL
WT yeast gro inh – growth inhibition of WT yeast, mitochondrial fusion screen. mitochondrial fusion phenotypic screen, WT strain. inhibition, % at 10 µM. 190,000 compounds, 2.1% hits; in the data active = inhibition above about 58%; tested in S. cerevisiae
PMI act hi M6P – PMI (human) activation, high substrate | coupled PMI enzyme assay, resazurin fluorescence, 20 min; stronger effect = higher value; 1 = untreated enzyme, 0 = substrate-free blank | activation factor at 20 µM | 190,000 compounds, 0.34% hits | AID 1216;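 active = activation factor of 2 or more at 20 µM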
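test system = human PMI in coupled enzyme assay | medium = HEPES-buffered pH 7.4 with magnesium and detergent | also added = 1.0 mM mannose-6-phosphate substrate with 0.22 mM NADP+ | compound = 20 µM single dose | times = 20 min incubation at room temperature | measured by = resorufin fluorescence (Ex 544/Em 590 nm) from resazurin via diaphorase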
Diaph act CS – diaphorase activation or chemical reduction counter-screen. 190,000 compounds, 0.005% hits. AID 1229. Diaphorase/resazurin coupled assay, resorufin fluorescence, 16 min; stronger effect = higher value; 1 = vehicle wells, 0 = NADH-free wells. activation factor at 20 µM;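 active = diaphorase activity raised at least twofold by the compound at 20 µM; inactive = activation factor below 2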
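Material: Purified diaphorase enzyme from Clostridium kluyveri | Buffer or medium: 50 mM HEPES pH 7.4 with 4.542 mM MgCl2, 0.005% Tween 20 | Times: 16 min enzyme reaction, ambient temperature | Signal: Red resorufin fluorescence at 544/590 nm excitation/emission | Measure: Increased resorufin signal from activators or reducing compounds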
A number is an active result; . = inactive; / = no result given.

SMILES	Lmaj promast	PMI act	WT yeast gro inh	PMI act hi M6P	Diaph act CS
Cc1ccc(N2C(S)=C(C#N)C(=O)NC2c2cccs2)cc1 (stereo not drawn)	61	.	.	.	.
CC(C)NC(=S)NC(=O)c1ccc(-c2ccccc2)cc1	.	.	67	.	.
CC(C)c1nc(NCCO)c2nnn(Cc3ccccc3)c2n1	.	.	.	.	.
O=C(CCN1Cc2ccccc2C1)c1ccc2c(c1)OCCO2	83	.	.	.	.
Cc1cccc(C)c1NC1=C(Cl)C(=O)OC1OC(C)C (stereo not drawn)	50	.	.	.	.
O=C(Nc1ccc(F)cc1)C1C(c2ccccc2)C1(Cl)Cl (stereo not drawn)	.	.	.	.	.
Cc1cc(C)c2c(N)c(C(=O)N3CCc4ccccc4C3)sc2n1	.	.	.	2	.
COc1ccc2sc(/C=C/c3ccccc3O)[n+](C)c2c1	92	.	.	.	.
FC(F)Oc1ccc(NC(=S)NCc2ccccc2)cc1Cl	.	.	58	.	.
COCCCNc1ncnc2c1[nH]c1ccccc12	.	.	.	.	.
COc1ccc(S(=O)(=O)Nc2ccccn2)c(C)c1C	.	.	.	.	.
CCN(CC)c1ccc(CNc2nc3ccccc3n2CCN2CCOCC2)cc1	.	.	.	.	.
CC(C)c1ccc(-n2cccc2/C=C2/C(=N)N3C=CSC3=NC2=O)cc1	97.9	.	87.3	.	.
COc1ccc(NC2=NCC(Cc3ccc(Br)cc3)S2)cc1 (stereo not drawn)	88	.	.	.	.
CCCCCC(=O)O[C@]1(C(C)=O)CC[C@H]2[C@@H]3CCC4=CC(=O)CC[C@]4(C)[C@H]3CC[C@@]21C	.	.	74	.	.
O=c1[nH]c(/C(Cl)=C/c2cccc(F)c2)nc2cc(C(F)(F)F)ccc12	.	.	.	.	.
CCCN(CCC)CC(O)Cn1cc(/C=C/C(=O)c2cccs2)c2ccccc21 (stereo not drawn)	64	.	.	.	.
CCOc1ccc2nc(C)cc(Nc3cccc([N+](=O)[O-])c3)c2c1	100.4	.	.	.	.
CCOC(=O)c1c(NC(=O)CN2C(=O)NC3(CCC(CC)CC3)C2=O)sc(C)c1-c1ccc(C)cc1 (stereo not drawn)	.	.	.	.	.
O=C(CCC1CCCN(Cc2ccc3c(c2)CCO3)C1)NCc1ccc(F)c(F)c1 (stereo not drawn)	98.7	.	.	.	.
O=C(NNc1ccc(C2CCCCC2)cc1)C(O)(c1ccccc1)c1cccs1 (stereo not drawn)	99.1	.	89.0	2.1	.
Cc1ccc(NC2=C(N3CCCCC3)C(=O)c3ccccc3C2=O)cc1	97.1	.	.	.	.
c1cncc(N=c2scc(-c3cccc4ccccc34)n2CCCn2ccnc2)c1	80	.	.	.	.
O=C(N/N=C/c1ccc(Br)o1)/C(=C/c1ccc([N+](=O)[O-])cc1)NC(=O)c1ccccc1	57	.	.	.	.
Cc1cc(C)c2c(N)c(C(=O)C(C)(C)C)sc2n1	97	.	.	.	.
SMILES	Lmaj promast	PMI act	WT yeast gro inh	PMI act hi M6P	Diaph act CS
CCCN1C(=O)c2ccccc2NC1c1ccc(C)cc1 (stereo not drawn)	.	.	.	.	.
O=C(N/N=C/c1cc(Br)ccc1O)c1cccc(N2CCCC2=O)c1	99.6	.	.	.	.
Cc1ccc(N(C(=O)CS(=O)CC(=O)Nc2ccc(F)cc2)C(C(=O)NC2CCCCC2)c2ccco2)cc1 (stereo not drawn)	.	.	.	.	.
CC(=NCCN1CCN(C(C)=C2C(=O)c3ccccc3C2=O)CC1)C1=C(O)CC(C)(C)CC1=O	.	.	.	.	.
Cc1ccc(S(=O)(=O)c2c(COC(=O)c3ccccc3Cl)c(-c3ccccc3)nn2C)cc1	61	.	.	.	.
CCc1ccc(NC(=O)C2(c3ccccc3)CC2(Cl)Cl)cc1 (stereo not drawn)	96	.	.	.	.
CCOc1ncccc1C(=O)NCc1ccc(OC)cc1	.	.	.	.	.
COc1cccc(-c2csc(N3CCN(C(=S)Nc4ccccc4OC)CC3)n2)c1	93	.	.	.	.
Cc1cc(Nc2ccc3c(c2)OCCO3)c2cccc(C)c2n1	84.9	.	.	.	.
COc1c(C)cc(C(=O)C2CCCN(C(=O)CCc3scnc3C)C2)cc1C (stereo not drawn)	.	.	.	.	.
Cc1cccc(C(=O)NC2CCN(S(=O)(=O)c3ccccc3)CC2)c1	.	.	.	.	.
C=CCNC(=O)c1ccc(Cn2cc(C(F)(F)F)ccc2=O)cc1	.	.	.	.	.
N#C/C(=C\c1cccc(Oc2ccccc2)c1)C(=O)N1CCOCC1	.	.	.	.	.
CCc1nnc(NC(=O)c2ccc(S(=O)(=O)N3CCc4ccccc4C3)cc2)s1	.	.	.	.	.
CCc1cccc(CC)c1NC(=S)N1CCn2cccc2C1c1cccnc1 (stereo not drawn)	82.9	.	.	.	.
O=C(Nc1ccc(Cl)cc1F)C1CC1	.	.	.	.	.
COc1cc(OC)cc(C(=O)NNC(=S)Nc2ccc(S(N)(=O)=O)cc2)c1	.	.	.	.	.
Cc1cc(C)nc(Nc2ccc(N3CCOCC3)cc2)n1	.	.	.	.	.
Cc1cc(/C=C(/C#N)c2cccc(F)c2)c(C)n1-c1cccnc1	99	.	.	.	.
c1ccc2c3c([nH]c2c1)C(C1CCCCC1)N(Cc1ncc[nH]1)CC3 (stereo not drawn)	.	.	.	.	.
O=C(Nc1nc2n(n1)C(c1ccc(Cl)cc1)CC(c1ccc(Cl)cc1)N2)c1ccco1 (stereo not drawn)	76	.	.	.	.
COCC(C)NC(=O)c1ccc(N(C)C)cc1 (stereo not drawn)	.	.	.	.	.
C#CCOCCOCCOCCNc1nc(N2CCN(C(=O)C(Cc3cc4ccccc4[nH]3)n3cc(C(N)Cc4ccc(O)cc4)nn3)CC2)nc(N2CCN(C(=O)C(Cc3cc4ccccc4[nH]3)n3cc(C(N)Cc4ccc(O)cc4)nn3)CC2)n1 (stereo not drawn)	.	.	.	.	2
Clc1ccccc1CN1CCC(Cc2ccccc2)CC1	.	.	.	.	.
O=C(CN1CCN(c2ccc(F)cc2)CC1)NC(=O)NCc1ccco1	.	.	.	.	.
SMILES	Lmaj promast	PMI act	WT yeast gro inh	PMI act hi M6P	Diaph act CS
O=C1CCCC2=C1C(c1ccc(Cl)cc1)n1c(s/c(=C\c3ccc4ccncc4c3)c1=O)=N2 (stereo not drawn)	98	.	.	.	.
COc1ccc(NC(=O)c2cccnc2N2CCCC2)cc1	.	.	.	.	.
O=[N+]([O-])c1cnc(N2CCCCC2)c([N+](=O)[O-])c1	.	.	.	.	.
CN(c1cccc(Cl)c1)S(=O)(=O)c1cccc(C(=O)Nc2nc3ccccc3[nH]2)c1	98.7	.	.	.	.
CCOc1ccc(NC(=O)Nc2ccccc2SC)cc1	.	.	.	.	.
Cc1ccc(NC(=O)CSc2nccn2C)cc1S(=O)(=O)N1CCOCC1	56.7	.	.	.	.
